Measured values taken from ChEMBL document CHEMBL3286129, “Optimization of peptidomimetic boronates bearing a P3 bicyclic scaffold as proteasome inhibitors” (Eur J Med Chem, 2014).
Active and inactive are the calls of the source. The rule behind the calls is not given here.

Tests used:
NCI-H460 = test: Growth inhibition of human NCI-H460 cells; type: functional
NCI-H522 = test: Growth inhibition of human NCI-H522 cells; type: functional
COLO 205 = test: Growth inhibition of human COLO205 cells; type: functional
HT-29 = test: Growth inhibition of human HT-29 cells; type: functional
KM12 = test: Growth inhibition of human KM12 cells; type: functional
SF-268 = test: Growth inhibition of human SF268 cells; type: functional
[1] = Growth inhibition of human SF295 cells; type: functional; conditions: SF-295
[2] = Growth inhibition of human SF539 cells; type: functional
U-251 = test: Growth inhibition of human U251 cells; type: functional
[3] = Growth inhibition of human LOXIMVI cells; type: functional; conditions: LOX IMVI
Malme-3M = test: Growth inhibition of human MALME-3M cells; type: functional
M14 = test: Growth inhibition of human M14 cells; type: functional
SK-MEL-2 = test: Growth inhibition of human SK-MEL-2 cells; type: functional
SK-MEL-5 = test: Growth inhibition of human SK-MEL-5 cells; type: functional
[4] = Growth inhibition of human UACC257 cells; type: functional
[5] = Growth inhibition of human OVCAR3 cells; type: functional; conditions: OVCAR-3
[6] = Growth inhibition of human OVCAR4 cells; type: functional
[7] = Growth inhibition of human OVCAR8 cells; type: functional
SK-OV-3 = test: Growth inhibition of human SKOV3 cells; type: functional
786-0 = test: Growth inhibition of human 786-0 cells; type: functional
ACHN = test: Growth inhibition of human ACHN cells; type: functional
PC-3 = test: Growth inhibition of human PC3 cells; type: functional
MCF7 = test: Growth inhibition of human MCF7 cells; type: functional
T47D = test: Growth inhibition of human T47D cells; type: functional
[8] = molecular target: Proteasome Macropain subunit (Homo sapiens) (UniProt P49721); test: Inhibition of trypsin-like activity of 20S proteasome in human erythrocytes using Boc-Leu-Arg-Arg-AMC as substrate by fluorescence assay; type: cell-based
Chain of Proteasome Macropain subunit (Homo sapiens) (P49721 whole entry): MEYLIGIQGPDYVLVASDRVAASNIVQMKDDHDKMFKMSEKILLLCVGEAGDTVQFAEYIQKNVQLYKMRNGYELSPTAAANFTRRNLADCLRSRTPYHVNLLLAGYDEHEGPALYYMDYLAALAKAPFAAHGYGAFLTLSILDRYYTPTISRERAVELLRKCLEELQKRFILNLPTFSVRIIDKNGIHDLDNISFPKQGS
Procedure, shortened: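 Human 20S proteasome 0.0025 mg/mL at 30 °C in 50 mM Tris pH 7.4, 50 mM NaCl, 0.5 mM EDTA, 0.03% SDS, 7.5% DMSO. Varied inhibitor concentrations; AMC release monitored continuously for 10 min, ex 380/em 460 nm. Ki derived from progress-curve IC50 fit.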

Chymotrypsinogen A = Chymotrypsinogen A (Bos taurus, UniProt P00766); test: Inhibition of bovine pancreatic alpha-chymotrypsin using Suc-Leu-Leu-Val-Tyr-AMC as substrate by fluorescence assay
Procedure, shortened: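 Enzyme incubated at 20 °C in 50 mM Tris pH 8.0, 100 mM NaCl, 5 mM EDTA, 7.5% DMSO with varied inhibitor concentrations. Substrate hydrolysis followed for 10 min. Ki from progress curves; mean of three determinations.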

[9] = Cytotoxicity against human leukemia cells assessed as cell growth at 10 uM relative to control; type: functional; conditions: read-out: Activity
Procedure, shortened: (§1)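 Single-concentration screen against a panel of human cancer cell lines. Each value is the mean percent growth across the cell lines of that tumour subpanel.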

[10] = Cytotoxicity against human NSCLC cells assessed as cell growth at 10 uM relative to control; type: functional; conditions: read-out: Activity; procedure, shortened: as §1
[11] = Cytotoxicity against human colon cancer cells assessed as cell growth at 10 uM relative to control; type: functional; conditions: Cancer cell lines, read-out: Activity; procedure, shortened: as §1
[12] = Cytotoxicity against human ovarian cancer cells assessed as cell growth at 10 uM relative to control; type: functional; conditions: Cancer cell lines, read-out: Activity; procedure, shortened: as §1
[13] = Cytotoxicity against human renal cancer cells assessed as cell growth at 10 uM relative to control; type: functional; conditions: Cancer cell lines, read-out: Activity; procedure, shortened: as §1
[14] = Cytotoxicity against human prostate cancer cells assessed as cell growth at 10 uM relative to control; type: functional; conditions: Cancer cell lines, read-out: Activity; procedure, shortened: as §1
[15] = Cytotoxicity against human breast cancer cells assessed as cell growth at 10 uM relative to control; type: functional; conditions: Cancer cell lines, read-out: Activity; procedure, shortened: as §1
CCRF-CEM = test: Growth inhibition of human CCRF-CEM cells; type: functional
HL-60(TB) = test: Growth inhibition of human HL-60(TB) cells; type: functional
K562 = test: Growth inhibition of human K562 cells; type: functional
[16] = Growth inhibition of human MOLT4 cells; type: functional
RPMI-8226 = test: Growth inhibition of human RPMI8226 cells; type: functional
HOP-62 = test: Growth inhibition of human HOP62 cells; type: functional
NCI-H23 = test: Growth inhibition of human NCI-H23 cells; type: functional
[17] = read-out: LC50 (the source's name)

CC(C)C[C@H](NC(=O)CCn1ccc2ccccc2c1=O)B(O)O
GI50 (NCI-H460): 13 µM | LC50 (NCI-H460): > 100 µM | TGI (NCI-H460): 56.2 µM | GI50 (NCI-H522): 2.61 µM | LC50 (NCI-H522): > 100 µM | TGI (NCI-H522): 8.09 µM | GI50 (COLO 205): 5.06 µM | TGI (COLO 205): > 100 µM | CC50 (COLO 205; [17]): > 100 µM | GI50 (HT-29): 3.68 µM | LC50 (HT-29): > 100 µM | TGI (HT-29): 48.7 µM | GI50 (KM12): 7.51 µM | LC50 (KM12): > 100 µM | TGI (KM12): 29.8 µM | GI50 (SF-268): 5.69 µM | LC50 (SF-268): > 100 µM | TGI (SF-268): 30.4 µM | GI50 [1]: 3.78 µM | LC50 [1]: 83.3 µM | TGI [1]: 19.6 µM | GI50 ([2]; SF-539): 1.61 µM | TGI ([2]; SF-539): 5.62 µM | CC50 ([2]; SF-539, read-out: LC50 (the source's name)): > 100 µM | GI50 (U-251): 4.23 µM | TGI (U-251): > 100 µM | CC50 (U-251; [17]): > 100 µM | GI50 [3]: 2.11 µM | TGI [3]: 6.78 µM | CC50 [3, 17]: > 100 µM | GI50 (Malme-3M): 2.58 µM | TGI (Malme-3M): 9.89 µM | CC50 (Malme-3M; [17]): > 100 µM | GI50 (M14): 4.23 µM | LC50 (concentration killing 50% of cells) (M14): > 100 µM | TGI (M14): > 100 µM | GI50 (SK-MEL-2): 3.58 µM | LC50 (SK-MEL-2): > 100 µM | TGI (SK-MEL-2): 32.5 µM | GI50 (SK-MEL-5): 4.3 µM | LC50 (concentration killing 50% of cells) (SK-MEL-5): 83.7 µM | TGI (SK-MEL-5): 19 µM | GI50 ([4]; UACC-257): 3.68 µM | TGI ([4]; UACC-257): 33.8 µM | CC50 ([4]; UACC-257, read-out: LC50 (the source's name)): > 100 µM | GI50 [5]: 1.97 µM | LC50 (concentration killing 50% of cells) [5]: 31.7 µM | TGI [5]: 5.66 µM | GI50 ([6]; OVCAR-4): 17 µM | TGI ([6]; OVCAR-4): > 100 µM | CC50 ([6]; OVCAR-4, read-out: LC50 (the source's name)): > 100 µM | GI50 ([7]; OVCAR-8): 15.3 µM | TGI ([7]; OVCAR-8): > 100 µM | CC50 ([7]; OVCAR-8, read-out: LC50 (the source's name)): > 100 µM | GI50 (SK-OV-3): 4.72 µM | LC50 (SK-OV-3): > 100 µM | TGI (SK-OV-3): 81.3 µM | GI50 (786-0): 4.76 µM | TGI (786-0): > 100 µM | CC50 (786-0; [17]): > 100 µM | GI50 (ACHN): 1.75 µM | TGI (ACHN): > 100 µM | CC50 (ACHN; [17]): > 100 µM | GI50 (PC-3): 5.77 µM | TGI (PC-3): > 100 µM | CC50 (PC-3; [17]): > 100 µM | GI50 (MCF7): 4.35 µM | TGI (MCF7): > 100 µM | CC50 (MCF7; [17]): > 100 µM | GI50 (T47D): 3.71 µM | TGI (T47D): 29.3 µM | CC50 (T47D; [17]): > 100 µM | inhibition [8]: inactive | Ki (Chymotrypsinogen A): Not Active | growth at 10 µM [9]: 21.1% | growth at 10 µM [10]: 60.3% | growth at 10 µM [11]: 45.1% | growth at 10 µM [12]: 73.1% | growth at 10 µM [13]: 32.3% | growth at 10 µM [14]: 57.8% | growth at 10 µM [15]: 38.1% | GI50 (CCRF-CEM): 2.02 µM | TGI (CCRF-CEM): 25.4 µM | CC50 (CCRF-CEM; [17]): > 100 µM | GI50 (HL-60(TB)): 2.69 µM | TGI (HL-60(TB)): 49.5 µM | CC50 (HL-60(TB); [17]): > 100 µM | GI50 (K562): 4.97 µM | TGI (K562): > 100 µM | CC50 (K562; [17]): > 100 µM | GI50 ([16]; MOLT-4): 1.28 µM | TGI ([16]; MOLT-4): 5.94 µM | CC50 ([16]; MOLT-4, read-out: LC50 (the source's name)): > 100 µM | GI50 (RPMI-8226): 1.06 µM | TGI (RPMI-8226): 7.07 µM | CC50 (RPMI-8226; [17]): > 100 µM | GI50 (HOP-62): 4.51 µM | TGI (HOP-62): 22.1 µM | CC50 (HOP-62; [17]): 96.4 µM | GI50 (NCI-H23): 25.4 µM | TGI (NCI-H23): > 100 µM | CC50 (NCI-H23; [17]): > 100 µM
